The values below come from ChEMBL document CHEMBL1145996 (J Med Chem, 2003).

The first experiment concerns Plasmodium falciparum. The experiment can be described thus: In vitro antimalarial activity against chloroquine-sensitive Plasmodium falciparum D6 Sierra Leone. Type of experiment: functional, organism-based.
With `OC(c1cc(C(F)(F)F)nc2c(C(F)(F)F)cccc12)C1CCCCN1` (centres undefined) [MEFLOQUINE], half-maximal inhibition (IC50) was put at 0.17 µM.

A further experiment deals with Leishmania donovani. The experiment can be described thus: Antileishmanial activity of compound against leishmania donovani was determined in luciferase assay. Type of experiment: functional, organism-based. The method, boiled down:
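Transgenic Leishmania donovani promastigotes expressing firefly luciferase, 2×10^6 cell/mL, exposed to compound dilutions in 96-well plates at 26°C for 72 h; growth read by luciferase luminescence (Steady Glo). At least six concentrations, each in duplicate; mean values used for growth inhibition curves and IC50. Pentamidine and amphotericin B as standards.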
Take `C[C@H]1[C@@H](O)O[C@@H]2O[C@@]3(C)CC[C@H]4[C@H](C)CC[C@@H]1[C@@]24OO3` [ARTENIMOL]: 70.3 µM corresponded to half-maximal inhibition (IC50).
In the case of `CC(=O)O[C@@H]1O[C@@]2(C)CC[C@H]3[C@H](C)CCC[C@@]13OO2`, inhibition was half-maximal at 148 µM (IC50).
Regarding `COc1ccc(CCC[C@H]2C(=O)O[C@@H]3O[C@@]4(C)CCC5[C@H](C)CC[C@@H]2[C@]53OO4)cc1` (some centres undefined), the half-maximal inhibitory concentration (IC50) (usually the concentration at which inhibition is half-maximal) stood at 12 µM.
As to `C[C@@H]1CC[C@H]2CCO[C@@H]3O[C@@]4(C)CC[C@@H]1[C@@]23OO4`, the IC50 came out at 49.2 µM.
Still for that read-out and setting: as for `C[C@@H]1CC[C@H]2CC(=O)O[C@@H]3OC4(CCc5ccccc5)CC[C@@H]1[C@@]23OO4` (single isomer, unassigned), the figure is 12.6 µM; as for `C[C@@H]1CC[C@H]2[C@@H](CCCc3cc(C(F)(F)F)cc(C(F)(F)F)c3)CO[C@@H]3O[C@@]4(C)CC[C@@H]1[C@]32OO4`, 0.3 µM; as for `CCC[C@@]12CCC3[C@H](C)CC[C@H]4CC(=O)O[C@H](O1)[C@@]34OO2` (some centres undefined), 40.5 µM.
Still for that read-out and setting: for `CC(C)CN1C(=O)C[C@@H]2CC[C@@H](C)[C@@H]3CC[C@@]4(C)OO[C@@]23[C@H]1O4` the value was 186 µM; for `C[C@@H]1CC[C@H]2[C@@H](Cc3ccccc3)C(=O)O[C@@H]3O[C@@]4(C)CCC1[C@]32OO4` (some centres undefined), 15.3 µM.
`CCOC1O[C@@H]2O[C@]3(C)CC[C@H]4[C@H](C)CC[C@@H]([C@H]1C)C24OO3` (some centres undefined) came in with an IC50 of 44.8 µM.
In turn, `CC(C)CCC[C@H]1C(=O)O[C@@H]2O[C@@]3(C)CCC4[C@H](C)CC[C@@H]1[C@]42OO3` (some centres undefined) had an IC50 of 8.5 µM.
On the same count and under the same terms, for `C[C@@H]1CC[C@H]2[C@@H](C)C(=O)O[C@@H]3OC(C)(C)OO[C@@]32[C@H]1C` the value was 158 µM; for `C[C@@H]1CC[C@H]2[C@H](CCCc3ccc(N(C)C)cc3)C(=O)O[C@@H]3O[C@@]4(C)CCC1[C@]32OO4` (some centres undefined), 88.3 µM; for `C=CC[C@H]1C(=O)O[C@@H]2O[C@@]3(C)CCC4[C@H](C)CC[C@@H]1[C@]42OO3` (some centres undefined), 17.8 µM.
In turn, `C[C@@H]1CC[C@H]2[C@@H](CCCc3ccc(Cl)cc3)CO[C@@H]3O[C@@]4(C)CC[C@@H]1[C@]32OO4` yielded an IC50 of 4.9 µM.
Still for that read-out and setting: as for `C[C@@H]1CC[C@H]2[C@@H](CCCCc3ccccc3)C(=O)O[C@@H]3O[C@@]4(C)CCC1[C@]32OO4` (some centres undefined), the figure is 7.5 µM; as for `C[C@@H]1CC[C@H]2[C@@H](CCCc3cccc(Cl)c3)CO[C@@H]3O[C@@]4(C)CC[C@@H]1[C@]32OO4`, 3.7 µM.
The same measure, in the same setting: as for `CCCC[C@@]12CC[C@H]3[C@H](C)CC[C@H]4CCO[C@H](O1)[C@]43OO2`, the figure is 152 µM; as for `C[C@@H]1CC[C@H]2C(C)(C)C(=O)O[C@@H]3O[C@@]4(C)CCC1[C@]32OO4` (some centres undefined), 101 µM.
`C[C@@H]1CC[C@H]2[C@@H](CCCc3ccc(C(F)(F)F)cc3)C(O)O[C@@H]3O[C@@]4(C)CC[C@@H]1[C@]32OO4` (some centres undefined) showed an IC50 of 2.9 µM.
On to `C[C@@H]1CC[C@H]2[C@@H](CCCc3cc(F)cc(F)c3)CO[C@@H]3O[C@@]4(C)CC[C@@H]1[C@]32OO4`, for which the IC50 worked out at 11 µM.
Still for that read-out and setting: for `CC[C@H]1C(=O)O[C@@H]2O[C@@]3(C)CCC4[C@H](C)CC[C@@H]1[C@]42OO3` (some centres undefined) the value was 60.7 µM; for `N=C(N)c1ccc(OCCCCCOc2ccc(C(=N)N)cc2)cc1` [PENTAMIDINE], 1.35 µM.
Take `CCCC[C@H]1C(=O)O[C@@H]2O[C@@]3(CC)CCC4[C@H](C)CC[C@@H]1[C@]42OO3` (some centres undefined): the IC50 amounted to 35.5 µM.
On the same count and under the same terms, for `C[C@@H]1CC[C@H]2[C@@H](CCCc3cc(F)cc(F)c3)C(=O)O[C@@H]3O[C@@]4(C)CCC1[C@]32OO4` (some centres undefined) the value was 49.7 µM; for `CC[C@@]12CC[C@H]3[C@H](C)CC[C@H]4CC(=O)O[C@H](O1)[C@]43OO2`, 177 µM; for `CCC[C@H]1C(=O)O[C@@H]2O[C@@]3(C)CCC4[C@H](C)CC[C@@H]1[C@]42OO3` (some centres undefined), 16.8 µM.
Still for that read-out and setting: as for `C[C@@H]1CC[C@H]2[C@@H](CCCC(F)(F)F)C(O)O[C@@H]3O[C@@]4(C)CC[C@@H]1[C@]32OO4` (some centres undefined), the figure is 26.3 µM; as for `C[C@@H]1CC[C@H]2[C@@H](C)CO[C@@H]3OC4(C)CC[C@@H]1[C@]32OO4` (single isomer, unassigned) [DEOXOARTEMISININ], 46.6 µM.
Still for that read-out and setting: as for `C[C@@H]1CC[C@H]2[C@@H](C)C(=O)O[C@@H]3O[C@@]4(C)CC[C@@H]1[C@]32OO4` [ARTEMISININ], the figure is 124 µM; as for `C[C@@H]1CC[C@H]2[C@@H](CCCc3ccc(Cl)c(Cl)c3)CO[C@@H]3O[C@@]4(C)CC[C@@H]1[C@]32OO4`, 2.3 µM.
`C[C@@H]1[C@H](O)[C@@H](C)/C=C/C=C/C=C/C=C/C=C/C=C/C=C/[C@H](O[C@@H]2O[C@H](C)[C@@H](O)[C@H](N)[C@@H]2O)C[C@@H]2O[C@](O)(C[C@@H](O)C[C@@H](O)[C@H](O)CC[C@@H](O)C[C@@H](O)CC(=O)O[C@H]1C)C[C@H](O)[C@H]2C(=O)O` [AMPHOTERICIN B]: inhibition was half-maximal at 0.01 µM (IC50).
Consider `COc1ccc(CCC[C@H]2CO[C@@H]3O[C@@]4(C)CC[C@H]5[C@H](C)CC[C@@H]2[C@@]35OO4)cc1`, for which inhibition was half-maximal at 17.4 µM (IC50).
`C[C@@H]1CC[C@H]2[C@@H](CCCc3ccc(Cl)cc3)C(=O)O[C@@H]3O[C@@]4(C)CCC1[C@]32OO4` (some centres undefined): half-maximal inhibition (IC50) was put at 11.9 µM.
On to `C[C@@H]1CC[C@H]2[C@@H](CCCC(F)(F)F)C(=O)O[C@@H]3O[C@@]4(C)CCC1[C@]32OO4` (some centres undefined), for which the IC50 was found to be 79.3 µM.
The same measure, in the same setting: for `CC1(C)OO[C@]23CCCC[C@H]2C(C)(C)C(=O)O[C@@H]3O1` the value was 204 µM.
On to `C[C@@H]1CC[C@H]2[C@@H](CCCc3cc(F)cc(F)c3)C(O)O[C@@H]3O[C@@]4(C)CC[C@@H]1[C@]32OO4` (some centres undefined), for which the IC50 was determined as 33 µM.
On the same count and under the same terms, for `C[C@@H]1CC[C@H]2CC(=O)O[C@@H]3O[C@@]4(CCCc5ccc(Cl)cc5)CCC1[C@@]23OO4` (some centres undefined) the value was 11.1 µM; for `CCCC[C@@]12CCC3[C@H](C)CC[C@H]4CC(=O)O[C@H](O1)[C@@]34OO2` (some centres undefined), 258 µM; for `C[C@@H]1CC[C@H]2CC(=O)N(CCc3ccccc3)[C@@H]3O[C@@]4(C)CC[C@@H]1[C@@]23OO4`, 32.3 µM.
On to `CCC[C@@]12CC[C@H]3[C@H](C)CC[C@H]4CCO[C@H](O1)[C@]43OO2`, for which the IC50 stood at 70.8 µM.
Regarding `C[C@@H]1CC[C@H]2[C@@H](CCCc3cccc(F)c3)C(=O)O[C@@H]3O[C@@]4(C)CCC1[C@]32OO4` (some centres undefined), the IC50 is 3.7 µM.
Same read-out and setting: for `C[C@@H]1CC[C@H]2CC(O)O[C@@H]3O[C@@]4(C)CC[C@@H]1[C@@]23OO4` (some centres undefined) the value was 44.4 µM; for `CCCCN1C(=O)C[C@@H]2CC[C@@H](C)[C@@H]3CC[C@@]4(C)OO[C@@]23[C@H]1O4`, 44.5 µM.
With `CCCC[C@H]1C(=O)O[C@@H]2O[C@@]3(C)CCC4[C@H](C)CC[C@@H]1[C@]42OO3` (some centres undefined), half-maximal inhibition (IC50) was put at 12.3 µM.
In turn, `C[C@@H]1CC[C@H]2CC(=O)O[C@@H]3O[C@@]4(C)CCC1[C@@]23OO4` (some centres undefined) registered an IC50 of 242 µM.
On the same count and under the same terms, as for `CCCC[C@H]1C(=O)O[C@@H]2O[C@@]3(CCCCc4ccccc4)CCC4[C@H](C)CC[C@@H]1[C@]42OO3` (some centres undefined), the figure is 4.5 µM; as for `C[C@@H]1CC[C@H]2CCO[C@@H]3OC4(CCc5ccccc5)CC[C@@H]1[C@@]23OO4` (single isomer, unassigned), 37.7 µM; as for `C[C@@H]1CC[C@H]2[C@@H](CCCc3cccc(Cl)c3)C(O)O[C@@H]3O[C@@]4(C)CC[C@@H]1[C@]32OO4` (some centres undefined), 16.6 µM.
The same measure, in the same setting: as for `C[C@@H]1CC[C@H]2CC(=O)N(Cc3ccccc3)[C@@H]3O[C@@]4(C)CC[C@@H]1[C@@]23OO4`, the figure is 56 µM.
Molecule `CCOC(=O)CCC12CCC3[C@H](C)CC[C@H]4CC(=O)O[C@H](O1)[C@@]34OO2` (single isomer, unassigned) returned an IC50 of 31 µM.
Same read-out and setting: for `C[C@@H]1CC[C@H]2[C@@H](CCCc3ccc(C(F)(F)F)cc3)CO[C@@H]3O[C@@]4(C)CC[C@@H]1[C@]32OO4` the value was 1.8 µM; for `C[C@@H]1CC[C@H]2[C@@H](CCc3ccccc3)C(=O)O[C@@H]3O[C@@]4(C)CCC1[C@]32OO4` (some centres undefined), 40.3 µM; for `C[C@@H]1CC[C@H]2[C@@H](CCCc3ccc(Cl)cc3)C(O)O[C@@H]3O[C@@]4(C)CC[C@@H]1[C@]32OO4` (some centres undefined), 4.7 µM.
The same measure, in the same setting: for `C[C@@H]1CC[C@H]2CC(=O)N(Cc3ccc(Cl)cc3)[C@@H]3O[C@@]4(C)CC[C@@H]1[C@@]23OO4` the value was 25.5 µM; for `C[C@@H]1CC[C@H]2CC(=O)N(CC(=O)OC(C)(C)C)[C@@H]3O[C@@]4(C)CC[C@@H]1[C@@]23OO4`, 27.5 µM; for `CCCC[C@H]1C(O)O[C@@H]2O[C@@]3(C)CC[C@H]4[C@H](C)CC[C@@H]1[C@@]24OO3` (some centres undefined), 383 µM.

The next experiment concerns Plasmodium falciparum. The experiment can be described thus: In vitro antimalarial activity against chloroquine-resistant Plasmodium falciparum W2 Indochina. Type of experiment: functional, organism-based. In a few lines: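 Asynchronous P. falciparum cultures (2% hematocrit, 2% parasitemia) given compound dilutions in DMSO or RPMI-1640, incubated 48 h at 37°C under 90% N2/5% CO2/5% O2 in humidified chamber. Growth read as parasite lactate dehydrogenase activity with Malstat reagent. At least six concentrations, each in duplicate; medium and RBC controls on each plate.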
The molecule `OC(c1cc(C(F)(F)F)nc2c(C(F)(F)F)cccc12)C1CCCCN1` (centres undefined) [MEFLOQUINE] had an IC50 of 0.195 µM.
